C-LANA FP: blocks KSHV LANA C-terminal domain binding to DNA; AID 504423; 0.078% of 340,000 active; inhibition, % at 9 µM; MBP-C-LANA/FAM-LBS DNA binding, fluorescence polarization;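 active means highest replicate inhibition at or above 60% at 9 µM, even if other replicates fall short; inactive means all replicates below 60% inhibition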;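 further: 0% = neutral control wells and 100% = 4 µM acridine orange control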
EBV gp42 block: inhibitors of Epstein-Barr virus glycoprotein 42; Fluorescence polarization binding assay, mP read-out; inhibition, % (tested at 21.74 µM); 0.42% of 220,000 active; in the data active means inhibition above about 50%
Target sequence (Q1HVG2 whole entry, looked up): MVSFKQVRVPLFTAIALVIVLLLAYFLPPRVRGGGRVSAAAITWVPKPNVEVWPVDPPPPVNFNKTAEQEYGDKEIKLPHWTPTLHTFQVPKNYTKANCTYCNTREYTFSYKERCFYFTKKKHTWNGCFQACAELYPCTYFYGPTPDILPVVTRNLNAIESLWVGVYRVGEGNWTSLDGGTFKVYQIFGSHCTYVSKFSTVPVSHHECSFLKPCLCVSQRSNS
T cell modulator: T cell immune modulation candidate; 2C CD8+ T cell-vesicle binding, flow cytometry; active compounds read low; response (vesicle binding), % at 7 µM; 0.068% of 330,000 active; AID 2052;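 active means response, share of CD8 T cells binding vesicles, and their 90th percentile fluorescence all below set limits, cut at about 80% in these data, passing the limit was not always enough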;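 further: values below 100% mean blocked vesicle binding to the CD8+ T cells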
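Material: murine 2C transgenic CD8+ T lymphocytes / Also added: QL9-peptide-loaded Drosophila micro-vesicles bearing Ld, ICAM-1 and B7-1 / Schedule: binding step 1.5 h, 37 °C, antibody labelling 20 min, ice / Signal: flow cytometry, PE anti-B7-1 (FL2) versus Alexa647 anti-CD8 (FL8), PFA-fixed / Evaluation: percent CD8+ FL2 mean versus row control / Benchmarks: naked versus QL9-loaded vesicles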
Keap1-Nrf2 PPI: Keap1-Nrf2 (human) interaction inhibition | 0.15% of 340,000 active | Q14145 | inhibition, % at 9.4 µM | Keap1 Kelch-Nrf2 peptide fluorescence polarization, 1536-well | AID 504523; in the data active means inhibition above about 12%;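 further: human Keap1 Kelch domain with fluorescein labeled Nrf2 9mer peptide probe; 0% = neutral control wells and 100% = peptide positive control; higher means more block of Keap1 binding to Nrf2 peptide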
GRK2 inh: human GRK2 inhibition via aptamer displacement. P25098. bead flow cytometry, FAM-aptamer displacement from GRK2. inhibition of aptamer binding, % at 10 µM. 0.59% of 330,000 active. AID 488847;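 active means inhibition of aptamer binding above 40%, roughly 3 SD of noise, on plates passing a quality check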;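 further: median bead fluorescence of bound FAM aptamer so fluorescent compounds give negative values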
MEX-5 binding: C. elegans MEX-5 TCR-2 RNA binding activity | Q9XUB2 | MEX-5/FITC-TCR2 RNA binding, fluorescence polarization; active compounds read low | activity score (negative = inhibition of binding), % at 10 µM | 0.38% of 300,000 active | AID 1832;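 active means inhibition past about -25% in most replicates, and total fluorescence under double the plate's negative control median, limit read from the data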;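 further: 0% = DMSO and -100% = 5 µM competing unlabeled TCR2 RNA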
Target sequence (Q9XUB2 whole entry, looked up): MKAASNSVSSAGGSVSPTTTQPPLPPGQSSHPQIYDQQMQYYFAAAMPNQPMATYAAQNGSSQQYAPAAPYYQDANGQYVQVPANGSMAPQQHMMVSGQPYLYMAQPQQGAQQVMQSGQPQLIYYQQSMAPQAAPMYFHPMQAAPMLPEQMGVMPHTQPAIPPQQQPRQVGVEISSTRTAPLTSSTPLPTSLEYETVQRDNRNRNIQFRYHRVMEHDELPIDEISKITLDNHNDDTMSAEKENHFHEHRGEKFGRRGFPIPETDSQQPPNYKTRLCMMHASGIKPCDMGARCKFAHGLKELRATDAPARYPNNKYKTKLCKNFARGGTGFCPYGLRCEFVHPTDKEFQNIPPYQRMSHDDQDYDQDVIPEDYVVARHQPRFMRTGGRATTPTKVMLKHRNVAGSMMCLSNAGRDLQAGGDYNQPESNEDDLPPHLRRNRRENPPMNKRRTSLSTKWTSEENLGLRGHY
GRK2 inh confirm: confirmation of human GRK2 inhibitors displacing RNA aptamer; shares compounds with GRK2 inh; bead-bound GRK2, FAM-aptamer displacement, flow cytometry; aptamer displacement, % at 10 µM; 4% of 2,000 active; AID 504451;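 active means aptamer displacement above 40%, near three times the noise of non-fluorescent compounds, on plates passing quality checks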;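 further: negative values mostly reflect intrinsic compound fluorescence rather than true enhancement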
Aptamer quench SP: quenches fluorescent RNA aptamer, GRK2 hit artifact; shares compounds with GRK2 inh; Carboxyfluorescein RNA aptamer on beads, flow cytometry quenching; active compounds read low; fluorescence response (% of DMSO), % at 10 µM; 2,000 tested, under 10 active; AID 504580;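 active means compounds that quench the bead-bound fluorescent RNA probe, cutting fluorescence to under half of the solvent control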;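 further: counterscreen run without GRK2 so only probe quenching by compound is measured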
GRK2 confirm 2: confirmation of human GRK2 inhibitors binding RNA aptamer site; shares compounds with GRK2 inh; bead-bound GRK2, FAM-aptamer displacement, flow cytometry; inhibition of aptamer binding, % at 10 µM; 360 tested, under 10 active; AID 504782;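 active means inhibition of aptamer binding above 40%, about triple the noise seen with nonglowing compounds, on plates passing quality control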;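 further: negative values mostly come from compounds that fluoresce themselves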
FAM quench CP2: counter-screen for GRK2 binding hits: quenchers of fluorescent RNA aptamer; shares compounds with GRK2 inh; carboxyfluorescein RNA aptamer beads, flow cytometry quenching; active compounds read low; fluorescence response vs DMSO, % at 10 µM; 360 tested, under 10 active;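 active means response vs DMSO under 50%, meaning signal dropped by over half, treated as fluorescence quencher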;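 further: labelled aptamer on streptavidin beads without GRK2 as a quench counter-screen; 100% = bead fluorescence of DMSO wells and lower means quenching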
The depositor's hits bear a star; i = inactive; / = no result given. Shown are actives, neighbours in structure and some others; about 1.3% of the full set was active somewhere.

SMILES	C-LANA FP	EBV gp42 block	T cell modulator	Keap1-Nrf2 PPI	GRK2 inh	MEX-5 binding	GRK2 inh confirm	Aptamer quench SP	others
C=CCN1C(=O)C(Cc2ccc(Br)cc2)S/C1=N\N=C\c1ccco1 (stereo unspecified)	1	3	445	1	1	0	/	/
O=C(c1ccc(-n2cncn2)c([N+](=O)[O-])c1)N1CCN(S(=O)(=O)c2ccc(Cl)cc2)CC1	0	/	203	-2	0	5	/	/
O=C(CCc1nc2sc3c(c2c(=O)[nH]1)CCCC3)NCCOc1ccccc1	2	/	428	-3	0	1	/	/
Cc1noc(NS(=O)(=O)c2ccc(NC(=O)c3oc4ccc(Cl)cc4c3C)cc2)c1C	1	/	153	2	1	-2	/	/
O=S(=O)(Nc1ccc(Br)cc1)c1cccc2nonc12	-1	/	270	-4	2	2	/	/
O=c1cc(-c2c(O)c3ccccc3n(Cc3ccccc3)c2=O)[nH][nH]1	4	9	398	-2	5	-12	/	/
O=C(c1ccccc1)c1cc([N+](=O)[O-])ccc1N1CCCC1	1	1	336	3	100*	-1	/	/	GRK2 confirm 2=-3;FAM quench CP2=100
O=C(Nc1ccc(S(=O)(=O)Nc2nccs2)cc1)c1cc(-c2ccccn2)nc2ccccc12	0	10	416	2	1	-1	/	/
O=C1N[C@@H](Cc2ccccc2)[C@@H](c2ccco2)O1	0	-24	508	-3	1	-2	/	/
COc1ccc(CC(=O)N2CCN(c3ccccn3)CC2)cc1OC	2	-1	465	1	7	/	/	/
CCOC(=O)Nc1sc(C)nc1-c1ccccc1	2	-8	209	-1	44*	-1	-5	97
CC(=Nc1ccccc1)C1=C(O)CCCC1=O	1	-10	312	2	35	2	4	97
CC(C)(C)C(=O)CSc1ncnc2c1cnn2-c1ccccc1	/	-3	216	/	1	0	/	/
CCc1nnc(NC(=O)CCS(=O)(=O)c2ccccc2)s1	-1	/	895	-1	0	-3	-1	100
O=S(=O)(Nc1nc2ccccc2nc1Cl)c1ccc(Br)cc1	1	25	266	-2	4	-3	/	/
COc1cc2nc(-c3cccs3)oc(=O)c2cc1OC	3	/	255	-2	74*	0	-1	100
COc1ccc2nc(SCC(N)=O)cc(C)c2c1	2	-5	948	3	1	1	/	/
COCCNC(=O)c1ccc(CS(=O)(=O)c2ccccc2C)o1	-2	/	320	-5	0	-1	/	/
COc1ccccc1NC(=O)NC1(C(=O)N2CCOCC2)CCCCC1	0	/	79	-5	0	-1	/	/
CCOC(=O)C1Nc2ccc(C)cc2C2C=CCC12 (stereo unspecified)	2	/	/	3	/	-2	/	/
Cc1nn(C)cc1S(=O)(=O)N1CCN(Cc2ccc(F)cc2Cl)CC1	0	16	402	-4	3	-2	/	/
CN(c1c(C#N)c(C(F)(F)F)nn1C)N(S(C)(=O)=O)S(C)(=O)=O	-1	-11	184	-3	1	0	/	/
Cc1cc(O)c(C(=O)/C=C/c2ccccc2O)c(=O)o1	-2	/	171	-7	2	-3	/	/
COC(=O)CSc1nc(C)cc(C(F)(F)F)c1C#N	2	4	221	-2	0	4	/	/
CC(C)(C)n1cnc2cc(NCc3ccccc3O)ccc21	0	/	302	-2	27	-1	1	102
SMILES	C-LANA FP	EBV gp42 block	T cell modulator	Keap1-Nrf2 PPI	GRK2 inh	MEX-5 binding	GRK2 inh confirm	Aptamer quench SP	others
COc1ccc(C(=O)NCc2ccc3c(c2)cc(C)n3C)cc1OC	1	-9	536	-2	5	-2	1	96
COc1ccc(N(C)C(=O)Cc2c(C(=O)O)n(C)c3ccccc23)c(OC)c1	-1	/	444	-1	1	0	/	/
O=C(O)c1cccc(-c2ccc(/C=c3/sc4nc5ccccc5n4c3=O)o2)c1	22	-27	170	-4	50*	-7	12	97
O=C(O)CCn1c(-c2ccccn2)nc2ccccc21	-1	/	172	-2	27	-1	4	95
COc1ccccc1C=NNC(=O)c1ccncc1	-2	/	/	-3	/	/	/	/
CCOc1ccccc1C1C(C#N)=C(N)Oc2cc(N)ccc21 (stereo unspecified)	1	-14	225	4	97*	-1	-2	103
O=C(c1ccccc1)C1CCN(C(=O)c2c(F)cccc2F)CC1	1	/	213	3	6	3	/	/
OCCc1ccc(O)cc1	-1	/	548	1	0	/	/	/
COc1cccc(Oc2ccc(N/C=C/C(=O)C(C)(C)C)cc2)c1	-1	4	418	-5	88*	0	-1	95
Cc1ccc(CCNC(=O)CC(C)CC2=NS(=O)(=O)c3ccccc3N2)cc1 (stereo unspecified)	1	/	941	-5	65*	2	-3	95
CC1Sc2ccc(S(=O)(=O)CCC(=O)NC(C)c3ccccc3)cc2NC1=O (stereo unspecified)	2	/	134	-1	8	1	/	/	GRK2 confirm 2=26;FAM quench CP2=97
CC[C@@]1(C(=O)OC)N[C@H](CN(C)C(=O)c2ccc(C)cc2)[C@@H]2C(=O)N(C)C(=O)[C@@H]21	-1	/	447	2	1	/	/	/
Cc1c(C(=O)OC(C)C)sc(N)c1C(=O)OC(C)C	-1	-5	0	1	70*	2	/	/	GRK2 confirm 2=-4;FAM quench CP2=97
CCOC(=O)N1CCC(N2CC34C=CC(O3)C(C(=O)Nc3ccc(C(C)C)cc3)C4C2=O)CC1 (stereo unspecified)	0	-5	28	-1	4	/	/	/
CN(CC(=O)NCc1ccc(F)cc1)Cc1cccc(Cl)c1	0	/	274	1	0	2	/	/
